From ChEMBL document CHEMBL4732084, “Potent antiproliferative activity of bradykinin B2 receptor selective agonist FR-190997 and analogue structures thereof: A paradox resolved?” (Eur J Med Chem, 2021)
pIC50: −log10 of the molar value.

Assays:
MDA-MB-231 = test: Antiproliferative activity against human MDA-MB-231 cells assessed as cell viability after 24 hrs; format: functional, cell-based; conditions: MDA-MB-231, 24 h
MCF7 = test: Antiproliferative activity against human MCF7 cells assessed as cell viability after 24 hrs; format: functional, cell-based; conditions: MCF7, 24 h
Method in brief: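 MCF-7 cells (ATCC) kept in DMEM with 10% FBS, 1.0 mM pyruvate, 2 mM L-glutamine and penicillin at 37 °C, 5% CO2. Cells grown to 60–70% confluence, then given fresh medium and compound (DMSO stock diluted in medium) at 0–200 μM for 24 h with serum. Surviving cells counted manually. IC50 from a non-linear fit of % living cells vs log concentration. Triplicate, mean ± SD.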

B2 bradykinin receptor = target: T1, B2 bradykinin receptor (Homo sapiens, UniProt P30411); test: Agonist activity at bradykinin B2 receptor (unknown origin)
T1 sequence (P30411 whole entry): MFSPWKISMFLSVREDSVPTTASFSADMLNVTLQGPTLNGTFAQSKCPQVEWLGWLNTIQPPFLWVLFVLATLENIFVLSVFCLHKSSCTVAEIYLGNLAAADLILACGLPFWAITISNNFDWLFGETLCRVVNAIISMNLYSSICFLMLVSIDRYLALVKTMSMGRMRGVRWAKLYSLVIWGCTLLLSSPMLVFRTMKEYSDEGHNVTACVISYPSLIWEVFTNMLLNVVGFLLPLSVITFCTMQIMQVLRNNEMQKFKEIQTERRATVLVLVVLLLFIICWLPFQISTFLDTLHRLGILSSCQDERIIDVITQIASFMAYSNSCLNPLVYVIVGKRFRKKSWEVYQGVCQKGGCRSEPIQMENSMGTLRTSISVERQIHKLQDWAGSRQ

Row | SMILES | pIC50 (MDA-MB-231) | pIC50 (MCF7) | pIC50 (B2 bradykinin receptor)
1 | Cc1nc(NC(=O)N2CCC[C@H]2C(N)=O)sc1-c1ccnc(C(C)(C)C(F)(F)F)c1 [ALPELISIB] | 4.20 |  | 
2 | CC1=C(/C=C/C(C)=C/C=C/C(C)=C/C(=O)NCC(=O)N(C)c2ccc(Cl)c(COc3cccc4c(OCc5ccccn5)cc(C)nc34)c2Cl)C(C)(C)CCC1 | 3.71 | 4.19 | 
3 | CC/C(=C(\c1ccccc1)c1ccc(OCCN(C)C)cc1)c1ccccc1 [TAMOXIFEN] | 4.16 |  | 
4 | Nc1ccn([C@@H]2O[C@H](CO)[C@@H](O)C2(F)F)c(=O)n1 [GEMCITABINE] | 5.68 |  | 
5 | Cc1cc(OCc2ccccn2)c2cccc(N)c2n1 | 4.66 | 6.07 | 
6 | CNC(=O)c1ccc(/C=C/C(=O)NCC(=O)N(C)c2ccc(Cl)c(COc3cccc4c(OCc5ccccn5)cc(C)nc34)c2Cl)cc1 | 7.10 | 5.67 | 
7 | CN(C)C(=O)c1cc2cnc(Nc3ccc(N4CCNCC4)cn3)nc2n1C1CCCC1 [RIBOCICLIB] | 4.56 |  | 
8 | CC(C)C[C@H](NC(=O)[C@H](Cc1ccccc1)NC(=O)c1cnccn1)B(O)O [BORTEZOMIB] | 8.52 |  | 
9 | COc1cc(/C=C/C(=O)O)ccc1O [FERULATE] | 4.82 | 6.44 | 
10 | O=P1(N(CCCl)CCCl)NCCCO1 (stereo unspecified) [CYCLOPHOSPHAMIDE ANHYDROUS] | 3.71 |  | 
11 | CNC(=O)c1ccc(/C=C/C(=O)NCc2cn(-c3ccc(Cl)c(COc4cccc5c(OCc6ccccn6)cc(C)nc45)c3Cl)nn2)cc1 | 3.70 | 4.04 | 
12 | CC[C@]1(O)C[C@@H]2CN(CCc3c([nH]c4ccccc34)[C@@](C(=O)OC)(c3cc4c(cc3OC)N(C)[C@H]3[C@@](O)(C(=O)OC)[C@H](OC(C)=O)[C@]5(CC)C=CCN6CC[C@]43[C@@H]65)C2)C1 [VINBLASTINE] | 7.62 |  | 
13 | CC(=O)O[C@H]1C(=O)[C@@]2(C)[C@H]([C@H](OC(=O)c3ccccc3)[C@]3(O)C[C@H](OC(=O)[C@H](O)[C@@H](NC(=O)c4ccccc4)c4ccccc4)C(C)=C1C3(C)C)[C@]1(OC(C)=O)CO[C@@H]1C[C@@H]2O [PACLITAXEL] | 6.05 |  | 
14 | Cc1cc(OCc2ccccn2)c2cccc(OCc3cccc(Oc4ccccc4)c3)c2n1 | 5.16 | 3.39 | 
15 | CNC(=O)c1ccc(/C=C/C(=O)O)cc1 | 4.07 | 5.67 | 
16 | C[C@]12CC[C@@H]3c4ccc(O)cc4C[C@@H](CCCCCCCCC[S+]([O-])CCCC(F)(F)C(F)(F)F)[C@H]3[C@@H]1CC[C@@H]2O (stereo partly specified) [FULVESTRANT] | 3.71 |  | 
17 | CNC(=O)c1ccc(/C=C/C(=O)NCC(=O)N(C)c2ccc(Cl)c(CNc3cccc4c(OCc5ccccn5)cc(C)nc34)c2Cl)cc1 | 10.23 | 5.92 | 
18 | CC(=O)c1c(C)c2cnc(Nc3ccc(N4CCNCC4)cn3)nc2n(C2CCCC2)c1=O [PALBOCICLIB] | 4.84 |  | 

Row | SMILES | pIC50 (MDA-MB-231) | pIC50 (MCF7) | pIC50 (B2 bradykinin receptor)
19 | CC(=O)O[C@@]12CO[C@@H]1C[C@H](O)[C@@]1(C)C(=O)[C@H](O)C3=C(C)[C@@H](OC(=O)[C@H](O)[C@@H](NC(=O)OC(C)(C)C)c4ccccc4)C[C@@](O)([C@@H](OC(=O)c4ccccc4)[C@H]21)C3(C)C [DOCETAXEL ANHYDROUS] | 8.00 |  | 
20 | CC1=C(/C=C/C(C)=C/C=C/C(C)=C/C(=O)NCC(=O)N(C)c2ccc(Cl)c(CNc3cccc4c(OCc5ccccn5)cc(C)nc34)c2Cl)C(C)(C)CCC1 | 8.30 | 4.19 | 
21 | Cc1cc(OCc2ccccn2)c2cccc(O)c2n1 | 3.35 | 6.80 | 
22 | COc1nc2c(OCc3c(Cl)ccc(N(C)C(=O)CNC(=O)/C=C/c4ccc(NC(C)=O)nc4)c3Cl)cccc2n1Cc1ccccn1 |  |  | 9.17
23 | CN(C(=O)CN1C(=O)c2ccccc2C1=O)c1ccc(Cl)c(CO)c1Cl | 6.11 | 4.28 | 
24 | CC1=C(/C=C/C(C)=C/C=C/C(C)=C/C(=O)O)C(C)(C)CCC1 [TRETINOIN] | 4.80 | 5.21 | 
25 | CNC(=O)c1ccc(/C=C/C(=O)NCc2cn(-c3ccc(Cl)c(CNc4cccc5c(OCc6ccccn6)cc(C)nc45)c3Cl)nn2)cc1 | 6.37 | 6.14 | 
26 | COc1cccc2c1C(=O)c1c(O)c3c(c(O)c1C2=O)C[C@@](O)(C(=O)CO)C[C@@H]3O[C@H]1C[C@H](N)[C@H](O)[C@H](C)O1 [DOXORUBICIN] | 7.00 |  | 
27 | CO[C@H]1C[C@@H]2CC[C@@H](C)[C@@](O)(O2)C(=O)C(=O)N2CCCC[C@H]2C(=O)O[C@H]([C@H](C)C[C@@H]2CC[C@@H](O)[C@H](OC)C2)CC(=O)[C@H](C)/C=C(\C)[C@@H](O)[C@@H](OC)C(=O)[C@H](C)C[C@H](C)/C=C/C=C/C=C/1C [SIROLIMUS] | 6.05 |  | 
28 | COc1cc(/C=C/C(=O)NCC(=O)N(C)c2ccc(Cl)c(COc3cccc4c(OCc5ccccn5)cc(C)nc34)c2Cl)ccc1O | 5.23 | 6.48 | 
29 | CC(=O)Nc1ccc(/C=C/C(=O)NCC(=O)N(C)c2ccc(Cl)c(COc3cccc4ccc(C)nc34)c2Cl)cn1 [FR-173657] | 4.70 |  | 
30 | CNC(=O)c1ccc(/C=C/C(=O)NCC(=O)N(C)c2ccc(Cl)c(CO)c2Cl)cc1 | 3.19 | 6.03 | 
31 | O=C(c1cc(Cc2n[nH]c(=O)c3ccccc23)ccc1F)N1CCN(C(=O)C2CC2)CC1 [OLAPARIB] | 4.20 |  | 
32 | O=C1c2ccccc2C(=O)N1Cc1cn(-c2ccc(Cl)c(CO)c2Cl)nn1 | 3.28 | 7.15 | 
33 | COc1cccc2c1C(=O)c1c(O)c3c(c(O)c1C2=O)C[C@@](O)(C(=O)CO)C[C@@H]3O[C@H]1C[C@H](N)[C@@H](O)[C@H](C)O1 [EPIRUBICIN] | 6.82 |  | 
34 | O=c1[nH]cc(F)c(=O)[nH]1 [FLUOROURACIL] | 4.18 |  | 
35 | CS(=O)(=O)CCNCc1ccc(-c2ccc3ncnc(Nc4ccc(OCc5cccc(F)c5)c(Cl)c4)c3c2)o1 [LAPATINIB] | 4.97 |  | 
